Reference: ChEMBL document CHEMBL1132202, “2-Amino-3-substituted-6-[(E)-1-phenyl-2-(N-methylcarbamoyl)vinyl]imid azo[1,2-a]pyridines as a novel class of inhibitors of human rhinovirus: stereospecific synthesis and antiviral activity” (J Med Chem, 1999)
In brackets after ≈: the same amount, converted by molar mass. Values belong to the molecule of their own block, whether it stands above or below them.

Tests used:
[1] = Compound was measured for inhibition on Human Rhinovirus-14 by using PRA assay (Antiviral activity); type: functional, Human rhinovirus sp.
In short: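 H-HeLa cells grown in 60-mm dishes at 37 °C in MEM with 10% newborn calf serum and 1% nonessential amino acids. Overlay contained varied compound concentrations. Incubated 35 °C for 48 h, fixed with 10% formalin, stained with 0.5% crystal violet, plaques counted. Duplicate wells averaged vs DMSO controls. IC50 (50% plaque inhibition) by Reed-Muench from linear region of the curve.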

[2] = Compound was evaluated for cellular toxicity in on Human Rhinovirus-14 by using CPE/XTT assay (cytopathic effect assay); details: human rhinovirus sp.; read-out: TC50 (the source's name)
In short: (§1)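 CPE assay run per an earlier protocol, except that surviving host cells were quantified with XTT as substrate rather than crystal violet staining. The same assay gave the cellular toxicity TC50. Control samples without drug received 0.1% DMSO.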

[3] = Compound was measured for inhibition on Human Rhinovirus-14 by using CPE/XTT assay (Antiviral activity); type: functional, Human rhinovirus sp.; in short: as §1
[4] = Ratio of TC50 value to the IC50 value measured on rhinovirus-14 by using CPE/XTT assay.; type: functional
In short: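 Cytopathic-effect assay run per an earlier method, except that surviving host cells were quantified by XTT reduction instead of crystal violet staining. General cellular toxicity was taken as TC50, and the ratio was TC50 divided by IC50. No-drug controls received 0.1% DMSO.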

SMILES: CNC(=O)/C=C(\c1ccccc1)c1ccc2nc(N)c(SC(C)C)n2c1
IC50 [1]: 0.17 µg/mL (≈ 0.464 µM) | CC50 [2]: 10 µg/mL (≈ 27.3 µM) | IC50 [3]: 0.21 µg/mL (≈ 0.573 µM) | TC50/IC50 [4]: 48

IC50 [1]: > 3.2 µg/mL
SMILES: CNC(=O)/C=C(\c1ccccc1)c1ccc2nc(N)c(I)n2c1

IC50 [1]: > 10 µg/mL
SMILES: CNC(=O)/C=C(\c1ccccc1)c1ccc2nc(N)cn2c1

SMILES: CNC(=O)/C=C(\c1ccccc1)c1ccc2nc(N)c(-c3ccc(F)cc3C(F)(F)F)n2c1
IC50 [1]: 0.44 µg/mL (≈ 0.968 µM) | CC50 [2]: > 10 µg/mL | IC50 [3]: 0.48 µg/mL (≈ 1.06 µM) | TC50/IC50 [4]: >21

IC50 [1]: 0.64 µg/mL (≈ 1.61 µM)
SMILES: CNC(=O)/C=C(\c1ccccc1)c1ccc2nc(N)c(S(=O)(=O)C(C)C)n2c1

SMILES: CNC(=O)/C=C(\c1ccccc1)c1ccc2nc(N)c(-c3cc(F)ccc3F)n2c1
IC50 [1]: 0.18 µg/mL (≈ 0.445 µM) | CC50 [2]: 4.87 µg/mL (≈ 12 µM) | IC50 [3]: 0.16 µg/mL (≈ 0.396 µM) | TC50/IC50 [4]: 30

SMILES: CNC(=O)/C=C(\c1ccccc1)c1ccc2nc(N)c(-c3ccccc3)n2c1
IC50 [1]: 0.27 µg/mL (≈ 0.733 µM) | CC50 [2]: 5.03 µg/mL (≈ 13.7 µM) | IC50 [3]: 0.3 µg/mL (≈ 0.814 µM) | TC50/IC50 [4]: 17

SMILES: CNC(=O)/C=C(\c1ccccc1)c1ccc2nc(N)c(-c3ccc(F)c(F)c3F)n2c1
IC50 [1]: 0.17 µg/mL (≈ 0.402 µM) | CC50 [2]: 6.98 µg/mL (≈ 16.5 µM) | IC50 [3]: 0.21 µg/mL (≈ 0.497 µM) | TC50/IC50 [4]: 33
